According to ChEMBL document CHEMBL4373713, “Effect of 1-Deoxynojirimycin Isolated from Mulberry Leaves on Glucose Metabolism and Gut Microbiota in a Streptozotocin-Induced Diabetic Mouse Model” (J Nat Prod, 2019):
The source made the active and inactive calls. No cut-off for these calls is given here.

Experiments:
Assay type in all cases: functional, organism-based
Mus musculus [1] = test: Antidiabetic activity in STZ-induced Kunming mouse model of diabetes assessed as decrease in Prevo-tellaceae UCG-001 level in feces at 62.5 to 125 mg/kg, po administered QD administered via gavage for 4 weeks by 16S rDNA based DNA sequencing analysis
Mus musculus [2] = test: Antidiabetic activity in STZ-induced Kunming mouse model of diabetes assessed as decrease in Prevo-tellaceae Ga6A1 level in feces at 31.25 to 125 mg/kg, po administered QD administered via gavage for 4 weeks by 16S rDNA based DNA sequencing analysis
Mus musculus [3] = test: Antidiabetic activity in STZ-induced Kunming mouse model of diabetes assessed as decrease in Anaer-ostipes level in feces at 31.25 to 125 mg/kg, po administered QD administered via gavage for 4 weeks by 16S rDNA based DNA sequencing analysis
Mus musculus [4] = test: Antidiabetic activity in po dosed STZ-induced Kunming mouse model of diabetes assessed as increase in Firmicutes level in feces administered QD administered via gavage for 4 weeks by 16S rDNA based Illumina sequencing method
Mus musculus [5] = test: Antidiabetic activity in STZ-induced Kunming mouse model of diabetes assessed as increase in PFK expression level in liver at 125 m/kg, po administered QD administered via gavage for 4 weeks by Western blot analysis
Outline: (§1)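 Livers from diabetic mice after 28 days of daily gavage (31.25–125 mg/kg) were homogenized and spun at 14 000g, 4 °C. Proteins were run on 10% SDS-PAGE and transferred to PVDF, then blocked in 5% milk for 1 h. Primary antibodies (GK, PK, PFK, PCB, PEPCK, FBPase, G-6-Pase, p-IR Tyr999, p-IRS-1 Ser307) were applied for 1 h at 25 °C, followed by HRP anti-rabbit IgG and ECL detection. Mean ± SD, Duncan's test.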

Mus musculus [6] = test: Antidiabetic activity in STZ-induced Kunming mouse model of diabetes assessed as increase in Oscillibacter level in feces at 31.25 to 125 mg/kg, po administered QD administered via gavage for 4 weeks by 16S rDNA based Illumina sequencing method
Mus musculus [7] = test: Antidiabetic activity in STZ-induced Kunming mouse model of diabetes assessed as increase in Lactobacillus level in feces at 31.25 to 125 mg/kg, po administered QD administered via gavage for 4 weeks by 16S rDNA based Illumina sequencing method
Mus musculus [8] = test: Antidiabetic activity in STZ-induced Kunming mouse model of diabetes assessed as decrease in LDL-C level at 62.5 to 125 m/kg, po administered QD administered via gavage for 4 weeks
Outline: (§2)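 STZ/high-fat-diet diabetic Kunming mice (n=10/group) were gavaged daily for 28 days at 31.25–125 mg/kg. After an overnight fast, orbital-sinus blood was taken and plasma was spun at 1000g, 4 °C. TC, TG and HDL-C were measured by kit. LDL-C was calculated by Friedewald: TC − (HDL-C + TG/2.2), with TG below 4.5 mmol/L. Data are mean ± SD, Duncan's test.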

Mus musculus [9] = test: Antidiabetic activity in STZ-induced Kunming mouse model of diabetes assessed as decrease in Escherichia-Shigella level in feces at 31.25 to 125 mg/kg, po administered QD administered via gavage for 4 weeks by 16S rDNA based Illumina sequencing method
Mus musculus [10] = test: Antidiabetic activity in po dosed STZ-induced Kunming mouse model of diabetes assessed as reduction in fasting serum insulin level administered QD administered via gavage for 4 weeks
Outline: (§3)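 Fasting serum insulin was measured by commercial kit on plasma from orbital-sinus blood taken after an overnight fast at day 28. HOMA-IR was derived to assess insulin sensitivity. Diabetic mice were gavaged daily at 31.25–125 mg/kg. Mean ± SD, Duncan's test.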

Mus musculus [11] = test: Antidiabetic activity in STZ-induced Kunming mouse model of diabetes assessed as increase in Bifidobacterium level in feces at 31.25 to 125 mg/kg, po administered QD administered via gavage for 4 weeks by 16S rDNA based Illumina sequencing method
Mus musculus [12] = test: Antidiabetic activity in STZ-induced Kunming mouse model of diabetes assessed as increase in Alistipes level in feces at 31.25 to 125 mg/kg, po administered QD administered via gavage for 4 weeks by 16S rDNA based DNA sequencing analysis
Mus musculus [13] = test: Antidiabetic activity in STZ-induced Kunming mouse model of diabetes assessed as increase in Lactococcus level in feces at 31.25 to 125 mg/kg, po administered QD administered via gavage for 4 weeks by 16S rDNA based DNA sequencing analysis
Mus musculus [14] = test: Antidiabetic activity in po dosed STZ-induced Kunming mouse model of diabetes assessed as reduction in ALT activity administered QD administered via gavage for 4 weeks
Outline: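 Diabetic mice (high-fat diet plus STZ 35 mg/kg i.p.) were dosed by gavage once daily for 28 days at 31.25–125 mg/kg. After an overnight fast at endpoint, liver and plasma were collected. ALT, hepatic glycogen and pyruvic acid were measured with commercial kits.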

Mus musculus [15] = test: Antidiabetic activity in STZ-induced Kunming mouse model of diabetes assessed as down regulation of fructose-1-6-phosphatase expression level in liver at 31.25 to 125 m/kg, po administered QD administered via gavage for 4 weeks by Western blot analysis; outline: as §1
Mus musculus [16] = test: Antidiabetic activity in po dosed STZ-induced Kunming mouse model of diabetes assessed as reduction in HOMA-IR index level administered QD administered via gavage for 4 weeks; outline: as §3
Mus musculus [17] = test: Antidiabetic activity in STZ-induced Kunming mouse model of diabetes assessed as increase in PK expression level in liver at 62.5 to 125 m/kg, po administered QD administered via gavage for 4 weeks by Western blot analysis; outline: as §1
Mus musculus [18] = test: Antidiabetic activity in STZ-induced Kunming mouse model of diabetes assessed as increase in GK expression level in liver at 62.5 to 125 m/kg, po administered QD administered via gavage for 4 weeks by Western blot analysis; outline: as §1
Mus musculus [19] = test: Antidiabetic activity in STZ-induced Kunming mouse model of diabetes assessed as increase in glucose tolerance 31.25 to 125 mg/kg, po administered QD administered via gavage for 4 weeks and measured on day 26 followed by glucose challenge after 30 mins during compound dosing by OGTT
Outline: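 On treatment day 26, after a 12 h fast, diabetic mice received oral glucose at 2.0 g/kg. Tail-tip blood glucose was read at 0, 30, 60, 90 and 120 min. Daily gavage dosing was 31.25–125 mg/kg, n=10 per group.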

Mus musculus [20] = test: Antidiabetic activity in STZ-induced Kunming mouse model of diabetes assessed as increase in Lackno-spiraceae NK4A136 level in feces at 31.25 to 125 mg/kg, po administered QD administered via gavage for 4 weeks by 16S rDNA based Illumina sequencing method
Mus musculus [21] = test: Antidiabetic activity in STZ-induced Kunming mouse model of diabetes assessed as decrease in TC level at 125 m/kg, po administered QD administered via gavage for 4 weeks; outline: as §2

For `OC[C@H]1NC[C@H](O)[C@@H](O)[C@@H]1O`, the Activity (Mus musculus [1]) was “Active”, the Activity (Mus musculus [2]) was “Active” and the Activity (Mus musculus [3]) was “Active”. For the same compound, the Activity (Mus musculus [4]) was “Dose-dependent effect”, the Activity (Mus musculus [5]) was “Active” and the Activity (Mus musculus [6]) was “Active”. The Activity (Mus musculus [7]) was “Active”, the Activity (Mus musculus [8]) was “Active” and the Activity (Mus musculus [9]) was “inactive”. The Activity (Mus musculus [10]) was “Dose-dependent effect”, the Activity (Mus musculus [11]) was “Active” and the Activity (Mus musculus [12]) was “Active”. For the same compound, the Activity (Mus musculus [13]) was “inactive”, the Activity (Mus musculus [14]) was “Dose-dependent effect” and the Activity (Mus musculus [15]) was “Active”. For the same compound, the Activity (Mus musculus [16]) was “Dose-dependent effect”, the Activity (Mus musculus [17]) was “Active” and the Activity (Mus musculus [18]) was “Active”. The Activity (Mus musculus [19]) was “Active”, the Activity (Mus musculus [20]) was “Active” and the Activity (Mus musculus [21]) was “Active”.
